From ChEMBL document CHEMBL1144551, “Enantioselective synthesis and antiviral activity of purine and pyrimidine cyclopentenyl C-nucleosides” (Bioorg Med Chem, 2007)
The source made the active and inactive calls. The calls are words filed in the database; no cut-off is given here.

How the values were obtained:
Hepatitis C virus = assay: Antiviral activity against hepatitis C virus; assay type: functional, organism-based; settings: Hepacivirus hominis
Dengue virus = assay: Antiviral activity against dengue virus; assay type: functional, organism-based
Tacaribe virus = assay: Antiviral activity against tacaribe virus; assay type: functional, organism-based; settings: Mammarenavirus tacaribeense
LLC-MK2 = assay: Cytotoxicity against LLC-MK2 cells; assay type: cell-based, Macaca mulatta; settings: rhesus monkey
Human alphaherpesvirus 1 = assay: Antiviral activity against HSV1; assay type: functional, organism-based
Human alphaherpesvirus 3 = assay: Antiviral activity against varicella zoster virus; assay type: functional, organism-based
[1] = test system: Human immunodeficiency virus 1; assay: Antiviral activity against HIV1 LA1 in human PBM cells; assay type: functional, organism-based; settings: Human immunodeficiency virus 1, LA1, PBMC
Summary of the method: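 Human peripheral blood mononuclear (PBM) cells were infected with HIV-1 strain LAI, and antiviral activity was expressed as EC50.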

Vaccinia virus = assay: Antiviral activity against vaccinia virus; assay type: functional, organism-based; settings: Orthopoxvirus vaccinia
Vero = assay: Cytotoxicity against Vero cells; assay type: cell-based; settings: Chlorocebus sabaeus
[2] = test system: Venezuelan equine encephalitis virus; assay: Antiviral activity against Venezulean equine encephalitis virus; assay type: functional, organism-based
Yellow fever virus = assay: Antiviral activity against yellow fever virus; assay type: functional, organism-based
Cowpox virus = assay: Antiviral activity against Cowpox virus; assay type: functional, organism-based
Human alphaherpesvirus 2 = assay: Antiviral activity against herpes simplex virus 2; assay type: functional, organism-based
[3] = Cytotoxicity against PBM cells; assay type: cell-based; settings: Homo sapiens, PBMC
West Nile virus = assay: Antiviral activity against West Nile virus; assay type: functional, organism-based
CCRF-CEM = assay: Cytotoxicity against CEM cells; assay type: cell-based; settings: Homo sapiens
SARS-CoV = assay: Antiviral activity against SARS coronavirus; assay type: functional, organism-based; settings: Severe acute respiratory syndrome-related coronavirus
Punta Toro virus = assay: Antiviral activity against Punta Toro virus; assay type: functional, organism-based

SMILES | Activity (Hepatitis C virus) | Activity (Dengue virus) | Activity (Tacaribe virus) | Activity (LLC-MK2) | Activity (Human alphaherpesvirus 1) | Activity (Human alphaherpesvirus 3) | EC50 [1] [µM] | EC90 [1] [µM] | Activity (Vaccinia virus) | IC50 (Vero) [µM] | Activity [2] | Activity (Yellow fever virus) | EC50 (Cowpox virus) [µM] | IC50 (Cowpox virus) [µM] | Activity (Human alphaherpesvirus 2) | IC50 [3] [µM] | EC50 (West Nile virus) [µM] | IC50 (West Nile virus) [µM] | IC50 (CCRF-CEM) [µM] | EC50 (SARS-CoV) [µM] | other results
Nc1ncnc2c([C@@H]3C=C(CO)[C@@H](O)[C@H]3O)c[nH]c12 | inactive | inactive | inactive | Not Active | inactive | inactive | 2 | 43.2 | inactive | > 100 | inactive | inactive | > 100 | > 100 | inactive | 15.6 | > 100 | > 100 | 10.6 | – | –
Nc1nc(O)c2[nH]cc([C@@H]3C=C(CO)[C@@H](O)[C@H]3O)c2n1 | inactive | inactive | inactive | Not Active | inactive | inactive | > 100 | > 100 | inactive | > 100 | inactive | inactive | > 100 | > 100 | inactive | > 100 | > 100 | > 100 | > 100 | > 100 | EC50 (Punta Toro virus): 2.5 µM; IC50 (Punta Toro virus): > 100 µM
Nc1ncnc2c1ncn2[C@@H]1C=C(CO)[C@@H](O)[C@H]1O [NEOPLANOCIN A] | – | – | – | – | – | – | – | – | – | – | – | – | 8.4 | > 300 | – | – | > 51 | – | – | – | –
Cc1cn([C@H]2C[C@H](N=[N+]=[N-])[C@@H](CO)O2)c(=O)[nH]c1=O [ZIDOVUDINE] | – | – | – | – | – | – | – | – | – | – | – | – | – | – | – | > 100 | – | – | – | – | –
Nc1nc(=O)c([C@@H]2C=C(CO)[C@@H](O)[C@H]2O)c[nH]1 | inactive | inactive | inactive | Not Active | inactive | inactive | > 100 | > 100 | inactive | > 100 | inactive | inactive | > 100 | > 100 | inactive | > 100 | 11 | > 100 | > 100 | > 100 | EC50 (Punta Toro virus): > 100 µM; IC50 (Punta Toro virus): > 100 µM
O=c1[nH]cc([C@@H]2C=C(CO)[C@@H](O)[C@H]2O)c(=O)[nH]1 | inactive | inactive | inactive | Not Active | inactive | inactive | > 100 | > 100 | inactive | > 100 | inactive | inactive | > 100 | > 100 | inactive | > 100 | > 100 | > 100 | > 100 | 49 | IC50 (SARS-CoV): > 100 µM; EC50 (Punta Toro virus): 65 µM; IC50 (Punta Toro virus): > 100 µM
